High-throughput results from PubChem.
NR2E3 ag-1 = inhibitors of NR2E3-RetCOR corepressor binding, primary screen, NR2E3 agonist project, biochemical, TR-FRET, GST-NR2E3, biotin-RetCOR; Photoreceptor-specific nuclear receptor (Homo sapiens), Q9Y5X4; 1536-well; inhibition of corepressor binding, % at 4.78 µM; 0.12% of 320,000 active; AID 2300, 2010;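 active = percent inhibition above the cutoff of mean plus 3 SD of all tested compounds, set per screening campaign, cut at about 20% in these data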;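 note: 0% = DMSO wells and 100% = biotin wells as full block of FRET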
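Format: 1536-well format; test system: GST-NR2E3 and biotin-RetCOR proteins; read-out basis: percent inhibition of TR-FRET ratio; timing: 5 h incubation at 4 °C; detection: time-resolved FRET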
PG9 Ab binder = binders of HIV-1 gp120 antibody PG9, primary screen, biochemical, TR-FRET. HIV-1 gp120 / PG9 antibody interaction. TR-FRET gp120-PG9 antibody binding. inhibition, % at 6.7 µM. 0.43% of 360,000 active. AID 624416, 2012; in the data active = inhibition above about 8.5%
NR2E3 ag-2 = NR2E3 agonists in two-hybrid cells, primary screen, cell-based, luminescence, CHO-S, Gal4-NCOR/VP16-NR2E3. Photoreceptor-specific nuclear receptor (Homo sapiens), Q9Y5X4. luciferase. inhibition of corepressor binding, % at 3.98 µM. 0.35% of 360,000 active. AID 602229, 2012;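 active = inhibition above the mean of all tested compounds plus 3 SD, cut at about 70% in these data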;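 note: 0% = DMSO with NR2E3 transfected cells and 100% = cells lacking NR2E3 construct; higher means lower luciferase signal from less NR2E3 corepressor binding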
NR1D1 modulator = modulators of Rev-erb alpha DNA binding, primary screen, biochemical, FITC-DNA, fluorescence polarization, uHTS | Rev-erbα–FITC-DNA binding, 90 min | activity, % at 10 µM | 0.79% of 370,000 active;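 active = activity above about 14%, limit read from the data; passing the limit was not always enough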;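 note: 0% = DMSO wells with 35 nM protein and 100% = DMSO wells with 750 nM protein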
Target sequence (P20393 whole entry, looked up): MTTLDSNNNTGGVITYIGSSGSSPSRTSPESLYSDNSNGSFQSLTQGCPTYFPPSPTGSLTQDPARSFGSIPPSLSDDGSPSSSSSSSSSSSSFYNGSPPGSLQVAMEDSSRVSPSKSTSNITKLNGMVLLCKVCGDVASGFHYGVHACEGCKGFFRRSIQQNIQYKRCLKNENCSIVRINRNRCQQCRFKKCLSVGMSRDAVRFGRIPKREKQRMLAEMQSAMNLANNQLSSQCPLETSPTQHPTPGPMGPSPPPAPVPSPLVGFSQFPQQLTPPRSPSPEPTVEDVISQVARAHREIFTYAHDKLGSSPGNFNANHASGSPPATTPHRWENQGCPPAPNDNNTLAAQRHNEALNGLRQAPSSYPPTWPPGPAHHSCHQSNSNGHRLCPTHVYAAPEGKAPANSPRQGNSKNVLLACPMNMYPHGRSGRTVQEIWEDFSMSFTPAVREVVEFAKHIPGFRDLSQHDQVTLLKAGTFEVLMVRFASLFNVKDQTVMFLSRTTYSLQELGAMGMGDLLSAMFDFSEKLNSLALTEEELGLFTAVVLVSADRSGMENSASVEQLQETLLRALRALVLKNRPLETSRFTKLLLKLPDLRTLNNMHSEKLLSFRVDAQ
NR1D1 mod conf = modulators of Rev-erb alpha DNA binding, confirmation, biochemical, FITC-DNA, fluorescence polarization, single point | shares compounds with NR1D1 modulator | 90 min | activation, % at 25 µM | 61% of 3,000 active | AID 1259319, 2017;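 active = activation at or above a set limit, or at least 3 SD above the negative control mean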;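 note: 0% = 35 nM protein with DMSO and 100% = 750 nM protein high control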
RORg DNA counter = modulation of RORgamma DNA binding, dose response, counter-screen for Rev-erb alpha modulator project, biochemical, fluorescence polarization, FITC-DNA; shares compounds with NR1D1 modulator; purified RORgamma protein-FITC-DNA binding; IC50, µM; 8% of 910 active; AID 1259320, 2017;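 active = Compounds whose fitted half-maximal concentration for disrupting protein-DNA binding is below 10 micromolar; the record names Rev-erb in its text, so the target is in doubt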
Numbers without * were called inactive; i = inactive; x = not tested or not shown. An excerpt weighted towards active compounds, which were near 1.4% of everything screened.

SMILES | NR2E3 ag-1 | PG9 Ab binder | NR2E3 ag-2 | NR1D1 modulator | NR1D1 mod conf | others
O=c1[nH]c2cc([N+](=O)[O-])ccc2c2ccccc12 | x | -3 | 3 | -3 | x
COc1ccc(-c2cc(-c3cccnc3)c(C#N)c(N)n2)cc1 | 2 | 1 | -29 | 40* | 36* | RORg DNA counter=>40
CCc1ccc(-c2cc(C(=O)NN3CCOCC3)c3ccccc3n2)s1 | 2 | 1 | -20 | 8 | x
COc1ccc(NC(=O)N2CCN(c3cccc(C(F)(F)F)c3)CC2)cc1 | 2 | 2 | 24 | -1 | x
CCOC(=O)c1ccc(NC(=O)COc2cc(=O)n(CC)c3ccccc23)cc1 | -1 | 1 | -1 | 28* | 27*
NC1=[N+](Cc2ccccc2)C(Cc2ccccc2)C2C(=C3CCCCC3n3c(=O)n(-c4ccccc4)c(=O)n32)N1 (stereo not drawn) | x | x | x | 4 | x
C[C@H]1CN([C@@H](C)CO)C(=O)CCCn2nncc2CO[C@H]1CN(C)C(=O)c1ccccc1 | x | 1 | -10 | 2 | x
CCCCn1c(N)c(N(CC(C)C)C(=O)C2CC(=O)N(CCc3ccccc3)C2)c(=O)[nH]c1=O (stereo not drawn) | 2 | -3 | -2 | 12* | 1
Cc1c(Cl)cccc1NC(=O)Cn1cc(C(F)(F)F)cc(Cl)c1=O | 2 | 0 | -1 | 44* | 43* | RORg DNA counter=i
CCSC1=N/C(=C\C=C2/Oc3ccccc3N2CC)C(=O)S1 | -3 | -3 | -40 | 50* | 46* | RORg DNA counter=>40
COc1ccc(OC)c(CN2C(=O)c3ccnn3CC2(C)c2nnnn2C2CCCC2)c1 (stereo not drawn) | x | x | x | 5 | x
CC(C)C[C@@H]1COc2cc(Br)ccc2S(=O)(=O)N1Cc1cn(Cc2ccc(F)cc2)nn1 | x | x | x | -3 | x
Cc1oc2c(C)c(O)ccc2c(=O)c1-c1ccc2ccccc2n1 | -2 | 3 | -24 | 23* | 20*
Cc1cccc(-c2cccc3c4c([nH]c23)[C@@H]2C[C@H](N(C)C(=O)c3ccco3)[C@H]([C@H](C)O)C(=O)N2CC4)c1 | x | x | x | 4 | x
C=CCN(C)CC#CCCCCl | x | x | x | 4 | x
CC(C)(N[C@@H](Cc1c[nH]c2ccccc12)C(=O)NCC(c1ccccc1)c1ccccc1)C(=O)NC1CCCCC1 | x | x | x | 2 | x
CSc1nc2ccc3nc(NC(=O)c4ccc(C)cc4)sc3c2s1 | 0 | -1 | -10 | 9 | x
O=c1ccc2cc(S(=O)(=O)N3CCN(c4ccccc4F)CC3)ccc2[nH]1 | 1 | 0 | 23 | -2 | x
Nc1ccc(-c2c3ccc(=O)cc-3oc3cc(O)ccc23)cc1C(=O)O | -2 | -6 | -44 | 187* | 240* | RORg DNA counter=>40
C(=Cc1c[nH]c2ccccc12)c1nccc2ccccc12 | x | -2 | -175 | 25* | 23*
CCOC(=O)N1CCC(NC(=O)c2cc(C)c3c(C)nn(-c4ccccc4)c3n2)CC1 | -1 | -1 | -8 | 19* | -13
Cc1csc(NC(=O)c2cc3c(C)nn(Cc4ccccc4Cl)c3s2)n1 | -2 | 2 | -10 | 22* | 17*
CCOc1ncccc1C(=O)OCc1cc(=O)oc2c(C)c(C)ccc12 | x | -2 | -17 | 34* | 6
O=C(CC1CCCC1)N[C@H](C(=O)N1CCC[C@H]1C(=O)NCCc1ccccc1Cl)c1ccccc1 | x | 0 | x | -5 | x
CCN(CC)C(=O)CC[C@H]1CC[C@]2(CCCN(C3CCCCC3)C2)O1 | x | x | x | -5 | x
SMILES | NR2E3 ag-1 | PG9 Ab binder | NR2E3 ag-2 | NR1D1 modulator | NR1D1 mod conf | others
O=S1(=O)c2c(cccc2N2CCSCC2)Oc2ccccc2CN1Cc1cn(Cc2ccc(Cl)cc2)nn1 | x | x | x | -1 | x
NC(=O)c1cc2ccccc2o/c1=N\NC(=O)c1ccccc1O | 0 | -6 | -28 | 21* | -11
O=C(CSc1nnnn1-c1ccccc1)Nc1ccc(Cl)cc1 | 0 | 0 | -19 | 1 | x
COc1ccc(OC)c(S(=O)(=O)NC(=O)C2(C)CCN2C(=O)Cc2ccccc2)c1 (stereo not drawn) | x | 0 | 8 | -2 | x
CCC(C)(C)c1ccc(OCCCC[n+]2ccc(C)cc2)c(C(C)(C)CC)c1 | 1 | 0 | x | 34* | 36* | RORg DNA counter=>40
Oc1ccccc1-c1nc(NCc2ccccc2)c2ccccc2n1 | 2 | 6 | -13 | 97* | 77* | RORg DNA counter=>40
O=C1OC2(c3ccc(O)cc3Oc3cc(O)ccc32)c2ccccc21 | x | x | x | 691* | 596*
CCCN(CCC)Cc1c(C(=O)N/N=C/c2ccc(C)o2)nnn1-c1nonc1N | 2 | 2 | -14 | 31* | 8
CC(=O)c1sc(NC(=O)c2cccc(N3C(=O)CCC3=O)c2)nc1-c1ccccc1 | 2 | 1 | -3 | 43* | 28*
O=C(CSc1nnc(-c2cccs2)n1-c1ccccc1)Nc1ccccc1 | -97 | 54* | -2 | 112* | 92*
Cc1cc2ccccc2nc1SCC(=O)NC1CCCCC1 | 3 | 6 | -13 | 4 | x
COC(=O)c1ccc(C(=O)OC)c(NC2=NS(=O)(=O)c3ccccc32)c1 | -1 | 2 | 7 | 21* | -5
COc1cccc(C(=O)c2cc3cc(Cl)ccc3[nH]2)c1 | 4 | 1 | -106 | 20* | 11
O=C(NCc1ccccn1)c1ccc(Cn2c(=S)[nH]c3ccc(Br)cc3c2=O)cc1 | 2 | -1 | -6 | 42* | 35* | RORg DNA counter=>40
COc1ccc2c(C)cc(SCC(=O)NC3CCCCC3)nc2c1 | x | 2 | 14 | 121* | 53* | RORg DNA counter=>40
COc1ccc2c(c1)CN1CN(C3CCCC3)S(=O)(=O)CC21 (stereo not drawn) | x | x | x | -3 | x
O=c1[nH]c(-c2ccccc2F)nc2c1sc(=S)n2Cc1ccccc1 | 1 | -3 | -2 | 24* | 2
Cn1c(SCC(=O)c2ccc3c(c2)Cc2ccccc2-3)nnc1-c1ccccc1 | -75 | 2 | -42 | 62* | 47* | RORg DNA counter=7.5*
